Results as given in ChEMBL document CHEMBL3407490, “Synthesis of functionalized 3-, 5-, 6- and 8-aminoquinolines via intermediate (3-pyrrolin-1-yl)- and (2-oxopyrrolidin-1-yl)quinolines and evaluation of their antiplasmodial and antifungal activity” (Eur J Med Chem, 2015).
Converted amounts (≈) assume the structure as drawn. The source made the active and inactive calls. The rule behind the calls is not given here.

How the values were obtained:
Plasmodium falciparum [1] = assay: Antiplasmodial activity against chloroquine-sensitive asexual erythrocytic stage of Plasmodium falciparum NF54 assessed as […] lactate dehydrogenase assay; type: functional, organism-based
Method in brief: (§1)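 Asexual erythrocytic P. falciparum kept in continuous culture (modified Trager–Jensen). Growth measured by parasite lactate dehydrogenase assay (modified Makler). Full dose-response: 10 twofold dilutions in complete medium from 10 μg/mL down to 0.02 μg/mL. Tested in triplicate on one occasion. Chloroquine and artesunate as references.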

Candida albicans [2] = assay: Antifungal activity against Candida albicans IHEM 374 at 600 ug/dish after 1 day by disk diffusion method; type: functional, organism-based; conditions: 600 ug/dis
Method in brief: (§2)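 Disk diffusion: strains subcultured on Sabouraud dextrose agar; inoculum of colonies (yeast) or mycelium plus spores (A. flavus) in sterile saline adjusted to 0.5 McFarland, swabbed onto Mueller-Hinton + GMB agar ([…], 0.5 μg/mL methylene blue). DMSO-dissolved compound applied to 6 mm paper disks and freeze-dried; 600 μg/dish in triplicate. Incubated at 37 °C for 1 day (C. albicans, A. flavus) or 20 °C for 4 days (R. bogoriensis). Nystatin disks as positive control, DMSO disks as negative control.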

[3] = Antifungal activity against Rhodotorula bogoriensis MUCL 11796 at 600 ug/dish after 4 days by disk diffusion method; type: functional; conditions: 600 ug/dis; method in brief: as §2
Aspergillus flavus [4] = assay: Antifungal activity against Aspergillus flavus IHEM 5785 at 600 ug/dish after 1 day by disk diffusion method; type: functional, organism-based; conditions: 600 ug/dis; method in brief: as §2
Candida albicans [5] = assay: Antifungal activity against Candida albicans IHEM 374 by microdilution method; type: functional
Method in brief: (§3)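 Broth microdilution: log2 dilution series made from stocks in 10% DMSO, diluted 1:5 in RPMI 1640 with glutamine and without bicarbonate. Equal volume of working inoculum added: 1 × 10^3 CFU/mL at 37 °C (C. albicans, A. flavus) or 1 × 10^5 CFU/mL at 20 °C (R. bogoriensis). Absorbance read at 530 nm. MIC taken as the concentration giving 50% growth inhibition versus 1% DMSO medium control. Amphotericin B as positive control.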

[6] = Antifungal activity against Rhodotorula bogoriensis MUCL 11796 by microdilution method; type: functional; method in brief: as §3
Aspergillus flavus [7] = assay: Antifungal activity against Aspergillus flavus IHEM 5785 by microdilution method; type: functional; method in brief: as §3
Plasmodium falciparum [8] = assay: Antiplasmodial activity against chloroquine-resistant asexual erythrocytic stage of Plasmodium falciparum Dd2 assessed as […] lactate dehydrogenase assay; type: functional, organism-based; method in brief: as §1
CHO = assay: Cytotoxicity against CHO cells assessed as cell growth and survival after 48 hrs by MTT assay; type: cell-based; conditions: Cricetulus griseus
Method in brief: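 CHO mammalian cells; growth and survival read by MTT assay. Samples diluted in complete medium using the same scheme as the emetine reference (tenfold serial dilutions, 6 concentrations). Emetine was the reference drug. IC50 obtained by non-linear dose-response curve fitting.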

[9] = Selectivity index, ratio of IC50 for CHO cells to IC50 for chloroquine-sensitive asexual erythrocytic stage of Plasmodium falciparum NF54; type: toxicity, cell-based; conditions: hamster; read-out: Ratio IC50
Method in brief: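 Selectivity index calculated as IC50 in CHO cells (MTT) divided by IC50 against NF54 (pLDH).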

Plasmodium falciparum [10] = assay: Resistance index, ratio of IC50 for chloroquine-resistant asexual erythrocytic stage of Plasmodium falciparum Dd2 to IC50 for chloroquine-sensitive asexual erythrocytic stage of Plasmodium falciparum NF54; type: functional
Method in brief: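 Resistance index calculated as IC50 against Dd2 divided by IC50 against NF54, both from the pLDH assay.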

C1=CCN(c2cccc3cccnc23)C1
IC50 (Plasmodium falciparum [1]): > 50 µM

Cc1nc2ccccc2cc1NCCCC(C)O (stereo not drawn)
IC50 (Plasmodium falciparum [1]): > 40 µM

OCCCCNc1ccc2ncccc2c1
IC50 (Plasmodium falciparum [1]): > 45 µM
Activity (Candida albicans [2]): Active
Activity [3]: Active
Activity (Aspergillus flavus [4]): Active
MIC (Candida albicans [5]): 1200 µM (≈ 260 µg/mL)
MIC [6]: 1200 µM (≈ 260 µg/mL)
MIC (Aspergillus flavus [7]): 10 µM (≈ 2.16 µg/mL)

CC(O)CCCNc1cnc2ccccc2c1 (stereo not drawn)
IC50 (Plasmodium falciparum [1]): > 40 µM
Activity (Candida albicans [2]): Active
Activity [3]: Active
Activity (Aspergillus flavus [4]): Active
MIC (Candida albicans [5]): 1100 µM (≈ 253 µg/mL)
MIC [6]: 300 µM (≈ 69.1 µg/mL)
MIC (Aspergillus flavus [7]): 100 µM (≈ 23 µg/mL)

C1=CCN(c2cnc3ccccc3c2)C1
IC50 (Plasmodium falciparum [1]): > 50 µM

CC(C)(O)CCCNc1ccc2ncccc2c1
IC50 (Plasmodium falciparum [1]): > 40 µM

CC(C)(O)CCCNc1cccc2cccnc12
IC50 (Plasmodium falciparum [1]): > 40 µM
Activity (Candida albicans [2]): Active
Activity [3]: Active
Activity (Aspergillus flavus [4]): Active
MIC (Candida albicans [5]): 1000 µM (≈ 244 µg/mL)
MIC [6]: 30 µM (≈ 7.33 µg/mL)
MIC (Aspergillus flavus [7]): 60 µM (≈ 14.7 µg/mL)

OCCCCNc1cnc2ccccc2c1
IC50 (Plasmodium falciparum [1]): > 45 µM

CC(O)CCCNc1ccc2ncccc2c1 (stereo not drawn)
IC50 (Plasmodium falciparum [1]): > 40 µM
Activity (Candida albicans [2]): Active
Activity [3]: Active
Activity (Aspergillus flavus [4]): Active
MIC (Candida albicans [5]): 1100 µM (≈ 253 µg/mL)
MIC [6]: 1100 µM (≈ 253 µg/mL)
MIC (Aspergillus flavus [7]): 300 µM (≈ 69.1 µg/mL)

CC1CCCN1c1ccc2ncccc2c1 (stereo not drawn)
IC50 (Plasmodium falciparum [1]): 41.9 µM

Cc1nc2ccccc2cc1N1CCCC1C (stereo not drawn)
IC50 (Plasmodium falciparum [1]): 13.3 µM
IC50 (Plasmodium falciparum [8]): 38 µM
IC50 (CHO): 294 µM
selectivity ratio [9]: 22
Ratio IC50 (Plasmodium falciparum [10]): 2.9

CC1CCCN1c1cnc2ccccc2c1 (stereo not drawn)
IC50 (Plasmodium falciparum [1]): 31.1 µM

CC(C)(O)CCCNc1cccc2ncccc12
IC50 (Plasmodium falciparum [1]): 28.2 µM
Activity (Candida albicans [2]): Active
Activity [3]: Active
Activity (Aspergillus flavus [4]): Active
MIC (Candida albicans [5]): 2000 µM (≈ 489 µg/mL)
MIC [6]: 20 µM (≈ 4.89 µg/mL)
MIC (Aspergillus flavus [7]): 300 µM (≈ 73.3 µg/mL)

C[C@@H]1[C@H](O)[C@@H](C)/C=C/C=C/C=C/C=C/C=C/C=C/C=C/[C@H](O[C@@H]2O[C@H](C)[C@@H](O)[C@H](N)[C@@H]2O)C[C@@H]2O[C@](O)(C[C@@H](O)C[C@@H](O)[C@H](O)CC[C@@H](O)C[C@@H](O)CC(=O)O[C@H]1C)C[C@H](O)[C@H]2C(=O)O [AMPHOTERICIN B]
MIC (Candida albicans [5]): < 0.2 µM
MIC [6]: < 0.2 µM
MIC (Aspergillus flavus [7]): 30 µM (≈ 27.7 µg/mL)

c1ccc2ncc(N3CCCC3)cc2c1
IC50 (Plasmodium falciparum [1]): > 50 µM

O=C1CCCN1c1cnc2ccccc2c1
IC50 (Plasmodium falciparum [1]): > 45 µM

C1=CCN(c2cccc3ncccc23)C1
IC50 (Plasmodium falciparum [1]): > 50 µM

OCCCCNc1cccc2cccnc12
IC50 (Plasmodium falciparum [1]): > 45 µM
Activity (Candida albicans [2]): Active
Activity [3]: Active
Activity (Aspergillus flavus [4]): Active
MIC (Candida albicans [5]): 1200 µM (≈ 260 µg/mL)
MIC [6]: 40 µM (≈ 8.65 µg/mL)
MIC (Aspergillus flavus [7]): 100 µM (≈ 21.6 µg/mL)

Cc1nc2ccccc2cc1NCCCC(C)(C)O
IC50 (Plasmodium falciparum [1]): > 35 µM

O=C1CCCN1c1cccc2cccnc12
IC50 (Plasmodium falciparum [1]): > 45 µM

c1cc(N2CCCC2)c2cccnc2c1
IC50 (Plasmodium falciparum [1]): > 50 µM

O=C1CCCN1c1ccc2ncccc2c1
IC50 (Plasmodium falciparum [1]): > 45 µM

O=C1CCCN1c1cccc2ncccc12
IC50 (Plasmodium falciparum [1]): > 45 µM

OCCCCNc1cccc2ncccc12
IC50 (Plasmodium falciparum [1]): 19.9 µM
IC50 (Plasmodium falciparum [8]): 49 µM
IC50 (CHO): > 100 µM
selectivity ratio [9]: 23
Ratio IC50 (Plasmodium falciparum [10]): 2.5

CC(O)CCCNc1cccc2ncccc12 (stereo not drawn)
IC50 (Plasmodium falciparum [1]): 32.6 µM

CC1CCCN1c1cccc2ncccc12 (stereo not drawn)
IC50 (Plasmodium falciparum [1]): > 45 µM

C[C@H]1[C@H](OC(=O)CCC(=O)O)O[C@@H]2O[C@@]3(C)CC[C@H]4[C@H](C)CC[C@@H]1[C@@]24OO3 [ARTESUNATE]
IC50 (Plasmodium falciparum [8]): 0.011 µM
Ratio IC50 (Plasmodium falciparum [10]): 2.2

CC[C@H]1CN2CCc3cc(OC)c(OC)cc3[C@@H]2C[C@@H]1C[C@H]1NCCc2cc(OC)c(OC)cc21 [EMETINE]
IC50 (CHO): 0.125 µM

C1=CCN(c2ccc3ncccc3c2)C1
IC50 (Plasmodium falciparum [1]): > 50 µM

c1cnc2ccc(N3CCCC3)cc2c1
IC50 (Plasmodium falciparum [1]): > 50 µM

Brc1c(Br)c(Br)n(-c2ccc3ncccc3c2Br)c1Br
IC50 (Plasmodium falciparum [1]): > 15 µM
